Data set [1] has as its target Signal transducer and activator of transcription 3 (Homo sapiens) (UniProt P40763). Kind of data set: Inhibition of STAT3 phosphorylation in human SUDHL1 cells. It counts as cell-based. The method in brief:
(§1)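 Ba/F3 NPM-ALK, Karpas-299 or SU-DHL-1 cells treated for 4 h with DMSO or increasing concentrations. STAT3 and STAT5 phosphorylation read by Western blot of lysates.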

Data set [2] concerns BaF3. Description: Induction of apoptosis in mouse parental Ba/F3 cells at 50 nM after 48 hrs by annexin V assay. It counts as functional, cell-based. The method in brief: (§2)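 Parental Ba/F3 (with IL-3), Ba/F3 NPM-ALK or SU-DHL-1 cells treated with 50 nM or DMSO for 48 h. Annexin V/7-AAD staining read by flow cytometry; percent Annexin V-positive cells counted.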
For data set [3], the system named is BaF3. Description: Inhibition of mouse wild type BaF3/WT Luc+ cell proliferation. It counts as functional, cell-based. In short, it runs like this: (§3)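 Ba/F3 cells carrying luciferase, either parental (with IL-3) or transformed by NPM-ALK or TEL-kinase fusions, 25,000 per well with serial dilutions or DMSO for 2–3 days. Bright-Glo luminescence taken as proliferation/survival. IC50 from curve fit.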

The target of data set [4] is Nucleophosmin (Mus musculus) (UniProt Q61937). Description: Inhibition of NPM-ALK autophosphorylation in mouse Ba/F3 NPM-ALK cells after 4 hrs. It counts as cell-based. In short, it runs like this: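 Ba/F3 NPM-ALK cells exposed to a range of concentrations for 4 h. NPM-ALK autophosphorylation read by Western blot. IC50 from quantified band intensities.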
Sequence of Nucleophosmin (Mus musculus) (Q61937 whole entry): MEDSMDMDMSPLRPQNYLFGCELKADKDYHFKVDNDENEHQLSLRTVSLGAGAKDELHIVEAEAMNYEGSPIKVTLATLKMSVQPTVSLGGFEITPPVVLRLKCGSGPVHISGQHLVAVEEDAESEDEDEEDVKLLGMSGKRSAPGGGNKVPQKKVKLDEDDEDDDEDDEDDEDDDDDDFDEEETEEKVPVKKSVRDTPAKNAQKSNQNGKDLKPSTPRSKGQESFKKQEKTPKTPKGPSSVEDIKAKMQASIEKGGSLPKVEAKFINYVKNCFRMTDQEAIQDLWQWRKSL
Data set [5] has as its system SU-DHL-1. Kind of data set: Induction of apoptosis in human SUDHL1 cells at 50 nM after 48 hrs by annexin V assay. It counts as functional. The method in brief:
as §2

Data set [6] in a line: Elimination half life in human Karpas299 cells xenografted SCID beige mouse at 20 mg/kg, po. It counts as ADME, organism-based, KARPAS-299. Details: dose 20 mg/kg, route oral. As to conditions: in vivo. The method in brief: (§4)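 Mice given a single oral dose of 20 mg/kg as a solution in 10% 1-methyl-2-pyrrolidinone/90% PEG 300. Plasma levels measured to give Cmax, bioavailability and elimination half-life.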
In general terms: Xenograft models place foreign cells or tissue in a host animal.

Data set [7] concerns the target Nucleophosmin (Mus musculus) (UniProt Q61937). Kind of data set: Inhibition of NPM-ALK in mouse Ba/F3 NPM-ALK cells at 50 nM. It counts as cell-based. As to conditions: TDE = time-dependent effect.
The test system of another data set is BCR-ABL. Kind of data set: Antilymphomal activity against mouse Ba/F3 BCR-ABL cells xenografted in SCID beige mouse assessed as reduction in bioluminescence signal at 10 mg/kg, po once daily after 2 weeks. It counts as functional, organism-based. Further details: dose 10 mg/kg. In short, it runs like this: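 Female Fox Chase SCID_Beige mice injected in the tail vein with 1 × 10⁶ luciferase-expressing Ba/F3 BCR-ABL or Ba/F3 NPM-ALK cells. From 72 h, 10 mg/kg given orally once daily in 10% 1-methyl-2-pyrrolidinone/90% PEG 300, or vehicle. Bioluminescence imaged after 2 weeks; spleens weighed.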

For data set [8], the system named is KARPAS-299. Kind of data set: Inhibition of PI3K/Akt signaling in human Karpas299 cells assessed as Akt phosphorylation. It counts as cell-based. In short, it runs like this: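 Karpas-299 cells treated for 4 h with increasing concentrations or DMSO. Phospho-ERK and phospho-Akt read by Western blot.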
Data set [9] has as its target Signal transducer and activator of transcription 3 (Homo sapiens) (UniProt P40763). Kind of data set: Inhibition of STAT3 in human Karpas299 cells at 50 nM. Particulars: KARPAS-299, TDE = time-dependent effect. It counts as cell-based. In short, it runs like this: (§5)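 Ba/F3 NPM-ALK or Karpas-299 cells held at 50 nM for times from 15 min onward. Phospho-NPM-ALK and phospho-STAT3 read by Western blot.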

Data set [10] in a line: Cmax in human Karpas299 cells xenografted SCID beige mouse at 20 mg/kg, po. It counts as ADME, organism-based, KARPAS-299. Details: dose 20 mg/kg, route oral. As to conditions: in vivo. The method in brief: as §4
Data set [11] relates to SU-DHL-1. Description: Antiproliferative activity against human SUDHL1 cells assessed as luciferase expression after 72 hrs. As to conditions: SU-DHL-1, 72 h. It counts as functional, cell-based. The method in brief: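 Luciferase-expressing Karpas-299 or SU-DHL-1 cells, 25,000 per well, exposed to serial dilutions or DMSO for 72 h. Bright-Glo luminescence normalized to DMSO wells as percent survival. IC50 from curve fit.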

Data set [12] can be described thus: Cytotoxicity against mouse parental Ba/F3 cells assessed as luciferase expression up to 1 uM after 2 to 3 days. It counts as cell-based. Particulars: baf3. The method in brief: as §3
The target in data set [13] is Signal transducer and activator of transcription 3 (Mus musculus) (UniProt P42227). Description: Inhibition of STAT3 in mouse Ba/F3 NPM-ALK cells at 50 nM. It counts as cell-based. As to conditions: TDE = time-dependent effect. The method in brief: as §5
Sequence of Signal transducer and activator of transcription 3 (Mus musculus) (P42227 whole entry): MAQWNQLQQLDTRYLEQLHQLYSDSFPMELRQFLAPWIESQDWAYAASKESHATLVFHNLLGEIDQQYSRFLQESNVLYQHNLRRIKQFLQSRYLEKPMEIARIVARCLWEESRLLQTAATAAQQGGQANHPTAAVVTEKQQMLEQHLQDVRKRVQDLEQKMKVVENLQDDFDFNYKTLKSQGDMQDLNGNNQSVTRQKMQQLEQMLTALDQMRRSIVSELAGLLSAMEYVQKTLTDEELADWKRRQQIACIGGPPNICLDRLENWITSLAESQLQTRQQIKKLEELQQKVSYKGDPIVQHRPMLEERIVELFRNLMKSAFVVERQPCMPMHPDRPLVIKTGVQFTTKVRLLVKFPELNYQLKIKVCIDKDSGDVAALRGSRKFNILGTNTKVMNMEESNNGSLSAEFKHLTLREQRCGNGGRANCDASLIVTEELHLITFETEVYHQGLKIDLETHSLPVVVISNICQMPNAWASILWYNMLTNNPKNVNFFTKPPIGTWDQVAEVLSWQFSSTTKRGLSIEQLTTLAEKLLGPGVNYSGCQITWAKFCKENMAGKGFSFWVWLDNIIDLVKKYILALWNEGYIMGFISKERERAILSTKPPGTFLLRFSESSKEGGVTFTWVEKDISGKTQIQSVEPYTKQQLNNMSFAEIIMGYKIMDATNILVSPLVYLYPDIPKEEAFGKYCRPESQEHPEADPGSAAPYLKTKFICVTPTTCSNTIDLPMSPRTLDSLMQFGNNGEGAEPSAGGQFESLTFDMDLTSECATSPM
Data set [14] deals with Signal transducer and activator of transcription 3 (Homo sapiens) (UniProt P40763). Kind of data set: Inhibition of STAT3 phosphorylation in human Karpas299 cells. It counts as cell-based. As to conditions: KARPAS-299. In short, it runs like this:
as §1

Data set [15] has as its target Signal transducer and activator of transcription 3 (Mus musculus) (UniProt P42227). Description: Inhibition of STAT3 phosphorylation in mouse Ba/F3 NPM-ALK cells. It counts as cell-based. In short, it runs like this:
as §1

For data set [16], the system named is KARPAS-299. Description: Antilymphomal activity against human Karpas299 cells xenografted in SCID beige mouse assessed as reduction in NPM-ALK phosphorylation after 3.5 weeks of […] at 10 mg/kg for 3 days. It counts as functional, organism-based. Further details: dose 10 mg/kg. In short, it runs like this:
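Female Fox Chase SCID_Beige mice given 1 × 10⁶ Karpas-299 cells by tail vein. Treatment began at 3.5 weeks, once palpable lymphomas had formed. Drug at 10 mg/kg or vehicle for 3 days, 3 mice per arm. Killed 4 h after the third dose. Excised lymph nodes immunoblotted for NPM-ALK and Stat3 phosphorylation.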

Each structure is given as a SMILES string. Activity calls are given as the source filed them. No cut-off for these calls is given here.

Sequence of Signal transducer and activator of transcription 3 (Homo sapiens) (P40763 whole entry): as the sequence (P42227 whole entry) above, with D760E counted along it

As a reminder, the IC50 is the point on the concentration scale where inhibition reaches its midpoint. The half-life is the time in which the quantity being followed falls by half. A lower half-life goes with fast loss. By Cmax is commonly meant the highest concentration seen after dosing. For `COc1cc(N2CCC(N3CCN(C)CC3)CC2)ccc1Nc1ncc(Cl)c(Nc2ccccc2S(=O)(=O)C(C)C)n1` [TAE-684], the Activity result was “Dose-dependent effect” in data set [1]; “Dose-dependent effect” in data set [4]; 70% with SU-DHL-1 [5]; “tde” in data set [7]; “Dose-dependent effect” in the data set on KARPAS-299 [8]; “tde” in data set [9]. In addition, the Activity result in data set [12] was “Not Active”; in data set [13], “tde”; in data set [14], “Dose-dependent effect”; in data set [15], “Dose-dependent effect”. In addition, the result in the data set with BaF3 [2] and with BCR-ABL was inactive. In addition, the IC50 with BaF3 [3] is 2750 nM; in the data set on SU-DHL-1 [11], 2 nM. The molecule further had a half-life in data set [6] of 12 h. Besides, the concentration in data set [10] peaked (Cmax) at 800 nM. Also, in the data set on KARPAS-299 [16], the result was Active.

Values taken from ChEMBL document CHEMBL1156430, “Identification of NVP-TAE684, a potent, selective, and efficacious inhibitor of NPM-ALK” (Proc Natl Acad Sci U S A, 2007).
